Experimental data reported in ChEMBL document CHEMBL3244193, “Design of species- or isozyme-specific enzyme inhibitors. 3. Species and isozymic differences between mammalian and bacterial adenylate kinases in substituent tolerance in an enzyme-substrate complex” (J Med Chem, 1979).

Columns and labels:
[1] = substrate: CCCSc1nc2c(N)ncnc2n1[C@@H]1O[C@H](COP(=O)(O)OP(=O)(O)OP(=O)(O)O)[C@@H](O)[C@H]1O; assay: (§1) Activity of Sprague-Dawley rat liver adenylate kinase 3 by Lineweaver-Burk plot analysis
Summary of the method: (§2)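 Substrate kinetics in a pyruvate kinase/lactate dehydrogenase-coupled assay: 0.1 M Tris-HCl pH 7.6, 2 mM MgSO4, 0.12 M KCl, 0.3 mM PEP, 0.38 mM NADH, 0.25 mM AMP. A340 change over 5 min at 23 °C. Derivatives screened first at ca. 0.8 mM. Five or more substrate levels; KM and Vmax (relative to ATP) taken from linear Lineweaver-Burk plots.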

[2] = substrate: CCSc1nc2c(N)ncnc2n1[C@@H]1O[C@H](COP(=O)(O)OP(=O)(O)OP(=O)(O)O)[C@@H](O)[C@H]1O; assay: as §1; summary of the method: as §2
[3] = substrate: CSc1nc2c(N)ncnc2n1[C@@H]1O[C@H](COP(=O)(O)OP(=O)(O)OP(=O)(O)O)[C@@H](O)[C@H]1O; assay: as §1; summary of the method: as §2
[4] = substrate: Nc1ncnc2c1nc(SCCO)n2[C@@H]1O[C@H](COP(=O)(O)OP(=O)(O)OP(=O)(O)O)[C@@H](O)[C@H]1O; assay: as §1; summary of the method: as §2
[5] = substrate: Nc1ncnc2c1ncn2[C@@H]1O[C@H](COP(=O)(O)OP(=O)(O)OP(=O)(O)O)[C@@H](O)[C@H]1O; assay: as §1; summary of the method: as §2
[6] = substrate: O=C(CI)NCCCCCNc1ncnc2c1ncn2[C@@H]1O[C@H](COP(=O)(O)OP(=O)(O)OP(=O)(O)O)[C@@H](O)[C@H]1O; assay: as §1; summary of the method: as §2
[7] = substrate: CCCSc1nc2c(N)ncnc2n1[C@@H]1O[C@H](COP(=O)(O)OP(=O)(O)OP(=O)(O)O)[C@@H](O)[C@H]1O; assay: (§3) Activity of Sprague-Dawley rat liver adenylate kinase 3 by Lineweaver-Burk plot analysis relative to ATP; summary of the method: as §2
[8] = substrate: CCSc1nc2c(N)ncnc2n1[C@@H]1O[C@H](COP(=O)(O)OP(=O)(O)OP(=O)(O)O)[C@@H](O)[C@H]1O; assay: as §3; summary of the method: as §2
[9] = substrate: CSc1nc2c(N)ncnc2n1[C@@H]1O[C@H](COP(=O)(O)OP(=O)(O)OP(=O)(O)O)[C@@H](O)[C@H]1O; assay: as §3; summary of the method: as §2
[10] = substrate: Nc1ncnc2c1nc(SCCO)n2[C@@H]1O[C@H](COP(=O)(O)OP(=O)(O)OP(=O)(O)O)[C@@H](O)[C@H]1O; assay: as §3; summary of the method: as §2
[11] = substrate: Nc1ncnc2c1ncn2[C@@H]1O[C@H](COP(=O)(O)OP(=O)(O)OP(=O)(O)O)[C@@H](O)[C@H]1O; assay: as §3; summary of the method: as §2
[12] = substrate: O=C(CI)NCCCCCNc1ncnc2c1ncn2[C@@H]1O[C@H](COP(=O)(O)OP(=O)(O)OP(=O)(O)O)[C@@H](O)[C@H]1O; assay: as §3; summary of the method: as §2
[13] = substrate: CCCSc1nc2c(N)ncnc2n1[C@@H]1O[C@H](COP(=O)(O)OP(=O)(O)OP(=O)(O)O)[C@@H](O)[C@H]1O; assay: (§4) Activity of Sprague-Dawley rat muscle adenylate kinase by Lineweaver-Burk plot analysis relative to ATP; summary of the method: as §2
[14] = substrate: CSc1nc2c(N)ncnc2n1[C@@H]1O[C@H](COP(=O)(O)OP(=O)(O)OP(=O)(O)O)[C@@H](O)[C@H]1O; assay: as §4; summary of the method: as §2
[15] = substrate: Nc1ncnc2c1ncn2[C@@H]1O[C@H](COP(=O)(O)OP(=O)(O)OP(=O)(O)O)[C@@H](O)[C@H]1O; assay: as §4; summary of the method: as §2
[16] = substrate: O=C(CI)NCCCCCNc1ncnc2c1ncn2[C@@H]1O[C@H](COP(=O)(O)OP(=O)(O)OP(=O)(O)O)[C@@H](O)[C@H]1O; assay: as §4; summary of the method: as §2
[17] = substrate: Nc1ncnc2c1ncn2[C@@H]1O[C@H](COP(=O)(O)OP(=O)(O)OP(=O)(O)O)[C@@H](O)[C@H]1O; settings: Rattus norvegicus; Sprague-Dawley

Row | Protein | Km [1] | Km [2] | Km [3] | Km [4] | Km [5] | Km [6] | Vmax [7] | Vmax [8] | Vmax [9] | Vmax [10] | Vmax [11] | Vmax [12] | Vmax [13] | Vmax [14] | Vmax [15] | Vmax [16] | Km [17]
1 | GTP:AMP phosphotransferase AK3, mitochondrial (Rattus norvegicus), P29411 (protein) MGASGRLLRAVIMGAPGSGKGTGSSRITKHFELKHLSSGDLLRQNMLQGTEIAVLAKSFIDQGKLIPDDDMTRLALHELKNLTQCSWLLDGFPRTLPQAEALDRVYQIDTVINLNVPFEVIKLRLTARWIHPASGRVYNIEFNPPKTVGIDDLTGEPLIQREDDKPETVIKRLKAYEAQTEPVLQYYQKKGVLETFSGTETNKIRPHVYSFLQMKVPETIQKASVTP | 40 µM | 70 µM | 150 µM | 120 µM | 90 µM | 400 µM | 10.4% | 11.4% | 8.3% | 12.5% | 100% | 8.9% | – | – | – | – | –
2 | Adenylate kinase isoenzyme 1 (Rattus norvegicus), P39069 (protein) MEDKLKKAKIIFVVGGPGSGKGTQCEKIVQKYGYTHLSTGDLLRAEVSSGSSRGKMLSSIMEKGELVPLETVLDMLRDAMLAKVDSSNGFLIDGYPREVKQGEEFERKIAQPTLLLYVDAGPETMTQRLLKRGETSGRVDDNEETIKKRLETYYKATEPVISFYDKRGIVRKVNAEGSVDTVFSQVCTYLDSLK | – | – | – | – | – | – | – | – | – | – | – | – | 0% | 0% | 100% | 0% | 650 µM
